These results are taken from ChEMBL document CHEMBL1140655, “Design and synthesis of hepatoselective, pyrrole-based HMG-CoA reductase inhibitors” (Bioorg Med Chem Lett, 2007).

SMILES strings stand for the structures. The source made the active and inactive calls. No cut-off for these calls is given here.

In one assay the test system is Mus musculus. Kind of assay: Inhibition of acute cholesterol synthesis in mouse at 1 mg/kg. As to conditions: for inhibition in vivo at 1 mg/kg: read-out: Inhibition. Type of assay: functional.
A further assay has as its system Hepatocyte. Briefly: Inhibition of cholesterol synthesis in rat hepatocyte. Type of assay: functional, cell-based.
Assay [1] can be described thus: Inhibition of cholesterol synthesis in rat myocyte. Format: functional, cell-based. Particulars: Ventricular myocyte.
In assay [2] the target is T1, 3-hydroxy-3-methylglutaryl-coenzyme A reductase (Homo sapiens, UniProt P04035).
T1 sequence (P04035 whole entry): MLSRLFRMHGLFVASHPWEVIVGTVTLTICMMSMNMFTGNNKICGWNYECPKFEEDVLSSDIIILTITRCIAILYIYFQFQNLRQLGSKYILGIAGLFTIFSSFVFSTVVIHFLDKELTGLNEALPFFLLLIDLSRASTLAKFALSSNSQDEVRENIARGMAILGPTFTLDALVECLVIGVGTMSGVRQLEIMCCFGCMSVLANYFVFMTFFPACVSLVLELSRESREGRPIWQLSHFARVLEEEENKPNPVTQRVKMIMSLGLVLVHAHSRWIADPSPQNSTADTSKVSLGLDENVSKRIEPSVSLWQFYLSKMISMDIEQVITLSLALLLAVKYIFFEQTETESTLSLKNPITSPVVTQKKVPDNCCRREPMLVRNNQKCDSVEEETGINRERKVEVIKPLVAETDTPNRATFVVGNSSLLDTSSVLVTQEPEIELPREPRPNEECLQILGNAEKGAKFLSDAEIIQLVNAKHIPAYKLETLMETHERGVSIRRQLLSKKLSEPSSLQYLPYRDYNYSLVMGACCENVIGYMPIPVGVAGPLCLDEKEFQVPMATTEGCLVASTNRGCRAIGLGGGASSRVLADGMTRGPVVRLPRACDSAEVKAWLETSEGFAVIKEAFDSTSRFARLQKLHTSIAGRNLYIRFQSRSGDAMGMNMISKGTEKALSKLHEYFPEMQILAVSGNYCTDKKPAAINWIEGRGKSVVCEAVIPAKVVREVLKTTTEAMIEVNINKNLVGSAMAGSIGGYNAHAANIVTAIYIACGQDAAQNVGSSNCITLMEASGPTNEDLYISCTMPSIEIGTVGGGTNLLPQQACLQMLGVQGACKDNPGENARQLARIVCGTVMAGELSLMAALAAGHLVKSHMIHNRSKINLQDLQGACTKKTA
Briefly: Inhibition of HMG-CoA reductase.

The nature of assay [3]: Reduction in LDL cholesterol on cholestyramine-primed hamster serum at 10 mg/kg, po after 7 days. Set-up: scale not given: the % may be the effect or the level left. Type of assay: functional. The gist of the method: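 Cholestyramine-primed hamsters were dosed orally at 10 mg/kg once daily for 7 days. At the end of treatment, serum LDL-C was measured and percent reduction calculated against an untreated control group.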

The term IC50 denotes the concentration that gives 50% inhibition. Turning to `CC(C)n1c(CC[C@@H](O)C[C@@H](O)CC(=O)O)c(-c2ccc(F)cc2)c(-c2ccc(F)cc2)c1C(=O)Nc1cccc(O)c1`, the inhibition in vivo at 1 mg/kg with Mus musculus amounted to 22%. Besides, the IC50 with Hepatocyte worked out at 1.2 nM; in assay [1] it was 524 nM; in assay [2], 0.7 nM.
Turning to `CC(C)n1c(CC[C@@H](O)C[C@@H](O)CC(=O)O)c(-c2ccc(F)cc2)c(-c2ccccc2)c1C(=O)N(C)C`, in the assay with Mus musculus, the inhibition in vivo at 1 mg/kg was found to be 85%. For the same compound, the IC50 in the assay on Hepatocyte worked out at 0.9 nM; in assay [1] it was 1580 nM; in assay [2], 20 nM.
`COc1ccc(CNC(=O)c2c(-c3ccccc3)c(-c3ccc(F)cc3)c(CC[C@@H](O)C[C@@H](O)CC(=O)O)n2C(C)C)cc1`: the inhibition in vivo at 1 mg/kg in the assay with Mus musculus came out at 52%. For the same compound, the IC50 was determined as 0.4 nM in the assay with Hepatocyte, 310 nM in assay [1] and 0.8 nM in assay [2].
For `Cc1cnc(CNC(=O)c2c(-c3ccccc3)c(-c3ccc(F)cc3)c(CC[C@@H](O)C[C@@H](O)CC(=O)O)n2C(C)C)[nH]1`, the inhibition in vivo at 1 mg/kg with Mus musculus stood at 11%. For the same compound, the 50% inhibitory concentration (IC50) in the assay on Hepatocyte was found to be 0.5 nM; in assay [1], 10400 nM; in assay [2], 3.4 nM.
As to `CC(C)n1c(CC[C@@H](O)C[C@@H](O)CC(=O)[O-])c(-c2ccc(F)cc2)c(-c2ccccc2)c1C(=O)NC1CC1.[Na+]`, the inhibition in vivo at 1 mg/kg in the assay on Mus musculus was found to be 70%. Further, the figures for the IC50 (in the assay on Hepatocyte; in assay [1]; in assay [2]) were 2 nM, 2780 nM and 3.8 nM, respectively. Besides, in assay [3], the Activity is given as -24%.
On to `CC(C)n1c(CC[C@@H](O)C[C@@H](O)CC(=O)O)c(-c2ccc(F)cc2)c(-c2ccccc2)c1C(=O)Nc1ccc(S(N)(=O)=O)cc1`, for which, in the assay on Mus musculus, the inhibition in vivo at 1 mg/kg came to 32%. In addition, the figures for the IC50 (with Hepatocyte; in assay [1]; in assay [2]) were 0.3 nM, 1790 nM and 2.9 nM, respectively.
For `CC(C)n1c(CC[C@@H](O)C[C@@H](O)CC(=O)[O-])c(-c2ccc(F)cc2)c(-c2ccccc2)c1C(N)=O.[Na+]`, the inhibition in vivo at 1 mg/kg with Mus musculus came out at 85%. The IC50 in the assay with Hepatocyte was determined as 0.6 nM; in assay [1], 2450 nM; in assay [2], 3 nM. Moreover, in assay [3], the Activity is given as -11%.
As for `CC(C)n1c(CC[C@@H](O)C[C@@H](O)CC(=O)O)c(-c2ccc(F)cc2)c(-c2ccccc2)c1C(=O)Nc1ccccc1`, the inhibition in vivo at 1 mg/kg in the assay on Mus musculus is 57%. Also, the results for the IC50 (with Hepatocyte; in assay [1]; in assay [2]) were 1 nM, 229 nM and 1.8 nM, respectively.
For `CC(C)n1c(CC[C@@H](O)C[C@@H](O)CC(=O)O)c(-c2ccc(F)cc2)c(-c2ccccc2)c1C(=O)Nc1ccc(C(=O)O)cc1`, the inhibition entry in the assay on Mus musculus is “inactive”. Further, the half-inhibitory concentration (IC50) was determined as 0.1 nM with Hepatocyte, 12600 nM in assay [1] and 0.3 nM in assay [2].
In the case of `CC(C)n1c(CC[C@@H](O)C[C@@H](O)CC(=O)O)c(-c2ccc(F)cc2)c(-c2ccccc2)c1C(=O)Nc1ccc(O)cc1`, in the assay on Mus musculus, the inhibition in vivo at 1 mg/kg is 48%. Besides, the values for the IC50 (in the assay with Hepatocyte; in assay [1]; in assay [2]) were 0.5 nM, 626 nM and 0.4 nM, respectively.
For `COc1cccc(CNC(=O)c2c(-c3ccccc3)c(-c3ccc(F)cc3)c(CC[C@@H](O)C[C@@H](O)CC(=O)O)n2C(C)C)c1`, the results for the 50% inhibitory concentration (IC50) (with Hepatocyte; in assay [1]; in assay [2]) were 0.1 nM, 130 nM and 1.8 nM, respectively.
For the compound `CC(C)n1c(CC[C@@H](O)C[C@@H](O)CC(=O)O)c(-c2ccc(F)cc2)c(-c2ccccc2)c1C(=O)NCc1ccc(C(=O)N(C)C)cc1`, the inhibition in vivo at 1 mg/kg with Mus musculus amounted to 38%. In addition, the values for the IC50 (in the assay on Hepatocyte; in assay [1]; in assay [2]) were 4.9 nM, 6520 nM and 1.2 nM, respectively.
Regarding `CC(C)n1c(CC[C@@H](O)C[C@@H](O)CC(=O)O)c(-c2ccc(F)cc2)c(-c2ccccc2)c1C(=O)NCc1ccccn1`, in the assay on Mus musculus, the inhibition in vivo at 1 mg/kg is 39%. The figures for the IC50 (with Hepatocyte; in assay [1]; in assay [2]) were 0.1 nM, 472 nM and 0.8 nM, respectively.
With `Cc1cc(CNC(=O)c2c(-c3ccccc3)c(-c3ccc(F)cc3)c(CC[C@@H](O)C[C@@H](O)CC(=O)O)n2C(C)C)nn1C`, the inhibition in vivo at 1 mg/kg in the assay on Mus musculus was 19%. In addition, the IC50 amounted to 0.9 nM in the assay with Hepatocyte, 3230 nM in assay [1] and 0.6 nM in assay [2].
As for `Cc1csc(CNC(=O)c2c(-c3ccccc3)c(-c3ccc(F)cc3)c(CC[C@@H](O)C[C@@H](O)CC(=O)O)n2C(C)C)n1`, in the assay on Mus musculus, the inhibition in vivo at 1 mg/kg was 33%. The results for the IC50 (with Hepatocyte; in assay [1]; in assay [2]) were 1.5 nM, 1010 nM and 1.5 nM, respectively.
Regarding `COc1cccc(NC(=O)c2c(-c3ccc(F)cc3)c(-c3ccc(F)cc3)c(CC[C@@H](O)C[C@@H](O)CC(=O)O)n2C(C)C)c1`, the inhibition in vivo at 1 mg/kg in the assay on Mus musculus amounted to 54%. For the same compound, the figures for the IC50 (with Hepatocyte; in assay [1]; in assay [2]) were 0.3 nM, 50 nM and 6.6 nM, respectively.
For `CCC(C)(C)C(=O)O[C@H]1C[C@@H](C)C=C2C=C[C@H](C)[C@H](CC[C@@H]3C[C@@H](O)CC(=O)O3)[C@H]21` [SIMVASTATIN], the values for the IC50 (in the assay on Hepatocyte; in assay [1]) were 1.3 nM and 150 nM, respectively.
For `COCc1ccc(CNC(=O)c2c(-c3ccccc3)c(-c3ccc(F)cc3)c(CC[C@@H](O)C[C@@H](O)CC(=O)O)n2C(C)C)cc1`, the IC50 in the assay with Hepatocyte was determined as 1.5 nM; in assay [1], 211 nM; in assay [2] it was 0.7 nM.
Regarding `CC(C)n1c(CC[C@@H](O)C[C@@H](O)CC(=O)O)c(-c2ccc(F)cc2)c(-c2ccc(F)cc2)c1C(=O)Nc1cccc(C(=O)N(C)C)c1`, the inhibition in vivo at 1 mg/kg in the assay with Mus musculus was 20%. The values for the IC50 (with Hepatocyte; in assay [1]; in assay [2]) were 0.2 nM, 549 nM and 0.3 nM, respectively.
For `CC(C)n1c(CC[C@@H](O)C[C@@H](O)CC(=O)O)c(-c2ccc(F)cc2)c(-c2ccccc2)c1C(=O)Nc1ccc(C(N)=O)cc1`, the inhibition in vivo at 1 mg/kg in the assay with Mus musculus stood at 45%. Also, the IC50 in the assay with Hepatocyte turned out to be 0.1 nM; in assay [1] it was 684 nM; in assay [2] it was 0.3 nM.
For the compound `CC(C)n1c(CC[C@@H](O)C[C@@H](O)CC(=O)O)c(-c2ccc(F)cc2)c(-c2ccccc2)c1C(=O)NCc1ccccc1`, the inhibition in vivo at 1 mg/kg with Mus musculus turned out to be 46%. In addition, the IC50 worked out at 0.3 nM in the assay with Hepatocyte, 44 nM in assay [1] and 0.8 nM in assay [2].
For the compound `CC(C)n1c(CC[C@@H](O)C[C@@H](O)CC(=O)O)c(-c2ccc(F)cc2)c(-c2ccc(F)cc2)c1C(=O)Nc1ccccc1`, in the assay with Mus musculus, the inhibition in vivo at 1 mg/kg was 75%. Besides, the IC50 with Hepatocyte stood at 0.4 nM; in assay [1] it was 145 nM.
With `CC(C)c1nc(N(C)S(C)(=O)=O)nc(-c2ccc(F)cc2)c1/C=C/[C@@H](O)C[C@@H](O)CC(=O)O` [ROSUVASTATIN], the inhibition in vivo at 1 mg/kg with Mus musculus stood at 82%. Further, the IC50 in the assay with Hepatocyte turned out to be 0.27 nM; in assay [1], 250 nM; in assay [2], 3.1 nM. In assay [3], the Activity is listed as -25%.
For `CC(C)n1c(CC[C@@H](O)C[C@@H](O)CC(=O)O)c(-c2ccc(F)cc2)c(-c2ccccc2)c1C(=O)Nc1ccc(C(=O)N(C)C)cc1`, the inhibition in vivo at 1 mg/kg in the assay on Mus musculus was 10%. In addition, the IC50 was determined as 0.7 nM in the assay with Hepatocyte, 1110 nM in assay [1] and 1.4 nM in assay [2].
As to `CC(C)n1c(CC[C@@H](O)C[C@@H](O)CC(=O)O)c(-c2ccc(F)cc2)c(-c2ccccc2)c1C(=O)NCc1ccc(C#N)cc1`, the inhibition in vivo at 1 mg/kg in the assay on Mus musculus was found to be 47%. Moreover, the figures for the IC50 (with Hepatocyte; in assay [1]; in assay [2]) were 0.7 nM, 650 nM and 0.2 nM, respectively.
For the compound `CC(C)n1c(CC[C@@H](O)C[C@@H](O)CC(=O)O)c(-c2ccc(F)cc2)c(-c2ccccc2)c1C(=O)NCc1ccc(C(=O)O)cc1`, the inhibition in vivo at 1 mg/kg in the assay with Mus musculus is 7%. In addition, the values for the half-maximal inhibitory concentration (IC50) (in the assay on Hepatocyte; in assay [1]; in assay [2]) were 0.1 nM, 7920 nM and 2.2 nM, respectively.
In the case of `CC(C)n1c(CC[C@@H](O)C[C@@H](O)CC(=O)O)c(-c2ccc(F)cc2)c(-c2ccccc2)c1C(=O)NCc1cccc(C(N)=O)c1`, the inhibition in vivo at 1 mg/kg with Mus musculus stood at 22%. The results for the IC50 (in the assay with Hepatocyte; in assay [1]; in assay [2]) were 0.1 nM, 3100 nM and 1.2 nM, respectively.
Take `CC(C)NC(=O)c1c(-c2ccccc2)c(-c2ccc(F)cc2)c(CC[C@@H](O)C[C@@H](O)CC(=O)O)n1C(C)C`: the inhibition in vivo at 1 mg/kg in the assay on Mus musculus is 73%. The results for the IC50 (with Hepatocyte; in assay [1]; in assay [2]) were 1.6 nM, 1930 nM and 15 nM, respectively.
In the case of `Cc1cc(CNC(=O)c2c(-c3ccccc3)c(-c3ccc(F)cc3)c(CC[C@@H](O)C[C@@H](O)CC(=O)O)n2C(C)C)n[nH]1`, the IC50 was determined as 0.5 nM in the assay on Hepatocyte, 10400 nM in assay [1] and 2.6 nM in assay [2].
